Many of the other results were omitted from the sample, so hits are more common in it than they were.
T cell modulator = T cell immune modulators affecting CD8 T cell-vesicle binding; 2C CD8+ T cell-vesicle binding, flow cytometry; stronger effect = lower value; response (vesicle binding), % at 7 µM; 0.068% of 330,000 active; AID 2052;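 active = response, share of CD8 T cells binding vesicles, and their 90th percentile fluorescence all below set limits, cut at about 80% in these data, passing the limit was not always enough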;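 note: values below 100% mean blocked vesicle binding to the CD8+ T cells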
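Material: murine 2C transgenic CD8+ T lymphocytes / Also added: QL9-peptide-loaded Drosophila micro-vesicles bearing Ld, ICAM-1 and B7-1 / Schedule: binding step 1.5 h, 37 °C, antibody labelling 20 min, ice / Signal: flow cytometry, PE anti-B7-1 (FL2) versus Alexa647 anti-CD8 (FL8), PFA-fixed / Evaluation: percent CD8+ FL2 mean versus row control / Benchmarks: naked versus QL9-loaded vesicles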
ALR inh = blocks human ALR sulfhydryl oxidase activity; P55789; purified ALR, DTT oxidation, H2O2 HRP-luminol luminescence; inhibition, % (no concentration beside the values); 3.8% of 290,000 active;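 active = mean replicate inhibition above about 79%, with every replicate also reaching it, limit read from the data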
Target sequence (P55789 whole entry, looked up): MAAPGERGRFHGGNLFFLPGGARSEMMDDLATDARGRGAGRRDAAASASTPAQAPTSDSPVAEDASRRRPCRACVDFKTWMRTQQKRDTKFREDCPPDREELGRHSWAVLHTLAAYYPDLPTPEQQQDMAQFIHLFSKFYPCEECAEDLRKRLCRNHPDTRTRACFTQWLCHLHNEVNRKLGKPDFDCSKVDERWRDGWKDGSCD
N-glyco inh = N-linked glycosylation inhibition; D54 ERlucT glycosylation luciferase reporter, 24 h; percent of 100 nM tunicamycin response; reporter increase, % at 12.5 µM; 0.23% of 360,000 active;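 active = mean luciferase reporter signal, scaled so untreated is 0 and the glycosylation-blocking control 100, at or above a set limit in every replicate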;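 note: luciferase carries N-glycosylation sites so blocking glycosylation raises the light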
Large screens that a line does not name were inactive.

CCOC(=O)c1c(C)[nH]c(/C(C)=N/O)c1C	none
CC(C)CNS(=O)(=O)c1cc(C(=O)OC2CCOC2=O)c(Cl)cc1Cl (stereo not drawn)	none
Cc1ccc(Nc2nc(Cl)nc(N(C)C#N)n2)cc1	ALR inh 97
CC(C)(C)NC(=O)CSc1nnc(-c2ccccc2)c(-c2ccccc2)n1	none
Fc1ccc(-c2nc3c4ccccc4ccn3c2Cc2ccsc2)cc1	none (no result: T cell modulator, ALR inh)
Cc1ccc(NC(=O)CSc2nc(N)cc(=O)[nH]2)cc1Cl	ALR inh 95
Cc1ccc(Nc2nc(Cl)nc(NC(C)(C)C)n2)cc1	none
Cc1ccc2nc(SCC(=O)Nc3ccc4c(c3)OCCO4)nc(=O)n2c1	ALR inh 98
O=C(NNc1ccc(-c2csnn2)cc1)c1cc(Cl)cc(Cl)c1	none
Cc1ccc(N=Nc2c(=O)[nH]n3c(C)cc(C)nc23)cc1	none
O=C(Nc1cc(Cl)ccc1Cl)c1ccco1	none
CC[C@@H]1[C@H]2CCCC(=O)N3CC[C@@H](C[C@@H]1Nc1ccccc1)[C@@H]23	ALR inh 98.8
CCNC(=S)NNc1nncc2ccccc12	ALR inh 99
COc1cc(/C=C/C(=O)OCC(=O)Nc2cccc(F)c2)ccc1O	none (no result: ALR inh)
O=C(CSc1nc2cc(Cl)ccc2o1)N1CCOCC1	none
COc1cccc(C2NC(c3cccc(OC)c3O)C(C)C(=O)C2C)c1O (stereo not drawn)	ALR inh 87
CCc1ccc(-c2ccc(C(=O)O)cc2)nc1	T cell modulator 32.9
Nc1nc(N2CCN(c3ccccc3)CC2)n[nH]1	ALR inh 99.7
CC1(C)c2ccccc2-n2c1cc1oc(=O)cc(O)c1c2=O	none
Cc1ccc(S(=O)(=O)CCC(=O)Nc2ccccc2C)cc1	none
CCS(=O)(=O)N1CCC(C(=O)NCc2cccnc2)CC1	none
CCN(CCCNC(=O)C1CCN(S(=O)(=O)c2c(C)[nH]c(=O)[nH]c2=O)CC1)c1cccc(C)c1	none (no result: ALR inh)
O=C1C=CC(=O)N1c1ccc(Nc2ccccc2)cc1	none (no result: T cell modulator, ALR inh)
Cc1ccc(/C=c2\sc3nc(-c4cccs4)nn3c2=O)o1	ALR inh 99
COc1ccc(CC(=O)O/N=C(\N)c2ccccc2)cc1OC	none
CCn1c(C)nc2cc(C(=O)NNC(=S)NC(=O)c3ccc(OC)cc3)ccc21	none
CC1(C(=O)NS(=O)(=O)c2ccc(C#N)cc2)CCN1C(=O)C1(c2ccccc2)CCCC1 (stereo not drawn)	none (no result: T cell modulator, ALR inh)
COc1cccc(N2CCN(CC(=O)NCc3ccccc3)CC2)c1	ALR inh 98
NC(=O)NC1CCCc2c1[nH]c1ccc(Cl)cc21 (stereo not drawn)	ALR inh 98.1
O=C(CCN1CCOCC1)N1CCCC(Nc2cccc(F)c2)C1 (stereo not drawn)	none
Cc1cccc(S(=O)(=O)NC(=O)C2(C)CCN2C(=O)Cc2ccc(C(C)(C)C)cc2)c1 (stereo not drawn)	none (no result: T cell modulator, ALR inh)
CC(=O)Nc1ccc(S(=O)(=O)NNC(=O)COc2ccc(C(C)(C)C)cc2)cc1	ALR inh 97
COc1ccc(NS(=O)(=O)c2cccc(C(=O)NCc3cccnc3)c2)cc1	none
C[C@@H]1ON(C)[C@H]2C[C@H]3c4[nH]c5ccccc5c4CCN3C[C@@H]12	none (no result: T cell modulator, ALR inh)
C/C(=N\NC(=O)c1ccc(O)cc1)c1ccc2c(c1)Nc1ccccc1S2	ALR inh 99
COc1cc(CC(=O)NCCCc2ccccc2)cc(OC)c1OC	none
O=C(CCCn1cncn1)N1CCCC(N2CCN(c3ccc(F)cc3)CC2)C1 (stereo not drawn)	none
COc1cccc(NC(=O)CSc2ccccn2)c1	ALR inh 90
Nc1nc(SCC(=O)Nc2ccc(Cl)cc2)[nH]c(=O)c1-c1ccccc1	none
CN(C)C(=O)CN1C(=O)NC2(CCc3ccccc32)C1=O (stereo not drawn)	none
Cc1ccc(C(=O)NC2CC(C)(C)NC(C)(C)C2)cc1C	ALR inh 98.7
O=C(O)CN1C(=O)/C(=C\c2cccc(OCc3ccccc3)c2)SC1=S	ALR inh 83.4
Cc1cc(NS(=O)(=O)c2ccc(NC(=O)CSc3nc4ncc(Cl)cc4[nH]3)cc2)nc(C)n1	ALR inh 99.5
O=C(CSc1nnc(-c2ccco2)o1)c1ccc(F)c(F)c1	none
COc1ccc(OC)c(C2CC(=O)N3CN(c4ccccc4)CSC3=C2C#N)c1 (stereo not drawn)	none
CC(C)(C)OC(=O)NCC(=O)Oc1cc2oc(=O)cc(-c3ccccc3)c2cc1Cl	none
Cc1ccc(NC(=O)CSc2nc(N)c(-c3ccccc3)c(=O)[nH]2)cc1Cl	ALR inh 98
OC(c1ccc(F)c(F)c1)c1nc(-c2cc(F)cc(F)c2)cs1 (stereo not drawn)	none (no result: T cell modulator, ALR inh)
Cc1ccccc1NC(=S)N/N=C/c1ccc(O)cc1O	ALR inh 99
O=C1C(CCc2ccccc2)ON=C(c2cnccn2)N1Cc1ccc(F)cc1 (stereo not drawn)	none (no result: T cell modulator, ALR inh)
O=C(COC(=O)c1ccco1)NCCNC(=O)COC(=O)c1ccco1	none
Cc1ccc2c(c1)[nH]c1c(N3CCN(Cc4ccccc4)CC3)ncnc12	ALR inh 98.4
CCN(CC)c1ccc(NC(=O)CN2CCN(CC(=O)Nc3ccccc3OC)CC2)cc1	none (no result: ALR inh)
C/C(=N\NC(=O)c1ccccc1F)c1ccc2c(c1)Nc1ccccc1S2	none

Bioassay records as filed in PubChem.
